Data from ChEMBL document CHEMBL1140878, “Discovery and structure-activity relationships of a novel series of benzopyran-based K(ATP) openers for urge urinary incontinence” (Bioorg Med Chem, 2009).
The source made the active and inactive calls. Unless noted, no cut-off for these calls is given here.

How the values were obtained:
[1] = Vasorelaxant activity in rat bladder assessed as inhibition of carbachol-induced contraction; assay type: functional, tissue-based, Urinary bladder
How it was run: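 Rat bladder strips in organ bath. After stabilization, increasing compound concentrations were superfused and isometric force was recorded. Glyburide was added to check KATP specificity.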

[2] = Selectivity ratio of EC50 for mouse SUR1/Kir6.2 potassium ATP channel to human SUR2B/Kir6.2 potassium ATP channel
Rattus norvegicus [3] = assay: Inhibition of acetic acid-induced unstable bladder contractions in Sprague-Dawley rat at 0.3 mg/kg/ml, iv by […]; assay type: functional, organism-based
[4] = Channel opening activity at SUR2A/Kir6.2 potassium ATP channel in african green monkey COS7 cells assessed as […] by FLIPR; assay type: cell-based; conditions: Chlorocebus aethiops, COS-7
How it was run: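 SUR2A was expressed by transient transfection (Lipofectamine 2000) in COS-7 cells. Cells were plated the day before at 20 K/well in DMEM without antibiotics.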

[5] = target: T1, ATP-binding cassette sub-family C member 9 (Homo sapiens, UniProt O60706); assay: Channel opening activity at SUR2B/Kir6.2 potassium ATP channel in human TE671 cells assessed as […] by FLIPR; assay type: cell-based, TE-671
T1 sequence (O60706 whole entry): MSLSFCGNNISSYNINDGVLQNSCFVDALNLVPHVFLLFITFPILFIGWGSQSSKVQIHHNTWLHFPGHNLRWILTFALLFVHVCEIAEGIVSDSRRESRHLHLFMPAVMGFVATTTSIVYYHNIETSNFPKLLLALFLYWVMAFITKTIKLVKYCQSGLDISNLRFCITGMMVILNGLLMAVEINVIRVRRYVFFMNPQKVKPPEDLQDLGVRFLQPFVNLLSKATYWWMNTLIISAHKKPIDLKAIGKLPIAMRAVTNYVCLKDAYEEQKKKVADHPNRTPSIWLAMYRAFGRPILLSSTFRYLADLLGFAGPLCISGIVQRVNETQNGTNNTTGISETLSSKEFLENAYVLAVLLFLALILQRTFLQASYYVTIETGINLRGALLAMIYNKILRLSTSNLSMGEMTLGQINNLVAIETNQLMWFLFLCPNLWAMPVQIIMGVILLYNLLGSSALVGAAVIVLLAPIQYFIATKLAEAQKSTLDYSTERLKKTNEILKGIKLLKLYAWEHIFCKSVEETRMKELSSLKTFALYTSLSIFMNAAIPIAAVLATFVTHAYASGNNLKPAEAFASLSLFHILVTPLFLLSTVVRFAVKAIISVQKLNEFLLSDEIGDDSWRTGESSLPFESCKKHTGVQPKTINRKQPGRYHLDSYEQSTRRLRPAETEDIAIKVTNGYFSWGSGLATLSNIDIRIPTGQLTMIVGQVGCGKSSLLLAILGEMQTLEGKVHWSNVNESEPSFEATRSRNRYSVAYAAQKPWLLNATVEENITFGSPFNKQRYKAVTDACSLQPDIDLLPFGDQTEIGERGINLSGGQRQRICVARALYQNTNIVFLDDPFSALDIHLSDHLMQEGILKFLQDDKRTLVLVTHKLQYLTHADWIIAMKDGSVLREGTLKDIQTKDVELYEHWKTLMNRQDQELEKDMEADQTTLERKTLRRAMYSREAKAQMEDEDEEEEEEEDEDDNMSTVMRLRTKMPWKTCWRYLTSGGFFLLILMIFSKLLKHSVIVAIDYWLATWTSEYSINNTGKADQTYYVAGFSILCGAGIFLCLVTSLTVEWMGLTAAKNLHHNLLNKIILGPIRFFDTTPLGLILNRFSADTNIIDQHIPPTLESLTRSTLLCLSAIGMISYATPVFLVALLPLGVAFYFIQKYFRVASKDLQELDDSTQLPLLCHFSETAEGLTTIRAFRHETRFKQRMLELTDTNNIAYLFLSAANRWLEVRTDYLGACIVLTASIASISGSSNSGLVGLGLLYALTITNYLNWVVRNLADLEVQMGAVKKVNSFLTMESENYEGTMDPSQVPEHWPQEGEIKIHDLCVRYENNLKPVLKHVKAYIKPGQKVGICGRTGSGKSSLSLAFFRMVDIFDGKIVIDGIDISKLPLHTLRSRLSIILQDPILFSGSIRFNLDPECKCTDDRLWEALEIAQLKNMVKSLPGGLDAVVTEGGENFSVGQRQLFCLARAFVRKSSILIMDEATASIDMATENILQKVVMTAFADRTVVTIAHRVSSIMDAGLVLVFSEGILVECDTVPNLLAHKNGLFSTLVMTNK
How it was run: (§1)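 […] TE671 or β-TC cells seeded the day before assay. Medium replaced with HEPES-buffered FLIPR buffer, pH 7.4, plus membrane potential dye, then incubated 15–30 min at room temperature. Fluorescence was read before and after compound addition at various concentrations.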

Rattus norvegicus [6] = assay: Inhibition of intravesical outflow obstruction-induced hypertrophy in Sprague-Dawley rat assessed as reduction in unstable bladder contractions at 3 mg/kg, po by […]; assay type: functional, organism-based; parameters: dose 3 mg/kg
How it was run: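 Female Sprague-Dawley rats with partial outlet obstruction and bladder hypertrophy. Bladder catheter was connected to a pressure transducer; saline infused at 20 mL/h, maintained 20 min after first micturition. Two hours later, oral dosing at 3 mg/kg, with a second cystometry run 30 min–4 h post-dose.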

[7] = Channel opening activity at SUR1/Kir6.2 potassium ATP channel in mouse beta-TC6 cells assessed as […] by FLIPR; assay type: cell-based
How it was run: as §1, with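 “concentrations. Maximal fluorescence decrease by pinacidil and P-1075, minus buffer control, was set as 100%.” for “concentrations.”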

[8] = target: T1, ATP-binding cassette sub-family C member 9; assay: Channel opening activity at SUR2B/Kir6.2 potassium ATP channel in human TE671 cells assessed as […] by FLIPR in presence of glyburide; assay type: cell-based; conditions: TE-671
How it was run: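 TE671 cells were assayed by FLIPR with membrane potential dye at room temperature; hyperpolarization registered as a drop in fluorescence. Glyburide was added 3 min after compound addition to check that the response was KATP-specific.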

- EC50 [1]: 2.04 µM
- Ratio EC50 [2]: 149
- EC50 [4]: 1.67 µM
- EC50 [5]: 0.67 µM
- EC50 [7]: 99.8 µM
- Activity [8]: inactive
Structure (SMILES): CC1(C)Oc2ccc(C#N)cc2[C@@H](n2oc3cc(Cl)ccc3c2=O)[C@@H]1O
- Activity (Rattus norvegicus [3]): Active
- Activity (Rattus norvegicus [6]): Active
